Experimental findings from ChEMBL document CHEMBL4706674 (Bioorg Med Chem Lett, 2021) are described below.

Series [1] concerns Human immunodeficiency virus 1. As to the kind of experiment: Antiviral activity against wild type HIV-1 NL4-3 harbouring Gag AV370 mutant infected in MT-2 cells assessed as inhibition of viral replication in presence of 10% of fetal bovine serum by luciferase reporter gene based multicycle replication assay. Conditions: Human immunodeficiency virus 1, NL4-3, MT2. It is filed as functional, organism-based. The essentials: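 Multiple-cycle replication assay in MT-2 cells using NL4-3-derived virus carrying a Renilla luciferase reporter (NLRepRlucP373S) as the growth marker. V370A and ΔV370 viruses are identical to WT except for that single substitution or deletion at position 370.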

In series [2] the test system is Human immunodeficiency virus 1. Kind of series: Antiviral activity against wild type HIV-1 NL4-3 harbouring Gag V370A mutant infected in MT-2 cells assessed as inhibition of viral replication in presence of 10% of fetal bovine serum by luciferase reporter gene based multicycle replication assay. Conditions: Human immunodeficiency virus 1, NL4-3, MT2. The class given is functional, organism-based.

Series [3] in a line: Cytotoxicity against human MT2 cells. The class given is cell-based.
Series [4] concerns Human immunodeficiency virus 1. As to the kind of experiment: Antiviral activity against wild type HIV-1 NL4-3 infected in MT-2 cells assessed as inhibition of viral replication in presence of 10% of fetal bovine serum by luciferase reporter gene based multicycle replication assay. It is filed as functional, organism-based. The conditions noted are these: Human immunodeficiency virus 1, NL4-3, MT2.

For series [5], the system named is Human immunodeficiency virus 1. As to the kind of experiment: Antiviral activity against wild type HIV-1 NL4-3 harbouring Gag AV370/T371A mutant infected in MT-2 cells assessed as inhibition of viral replication in presence of 10% of fetal bovine serum by luciferase reporter gene based multicycle replication assay. The class given is functional, organism-based. Conditions: Human immunodeficiency virus 1, NL4-3, MT2.

Series [6] can be described thus: Metabolic stability in human liver microsomes assessed as half life. It is filed as ADME, Microsome. Conditions: time 2 min.
Series [7] in a line: Metabolic stability in rat liver microsomes assessed as half life. The class given is ADME, Microsome. Conditions: time 2 min.
A short description of series [8]: Tmax in rat at 5 mg/kg, po measured after 24 hrs. It is filed as ADME, organism-based. The conditions noted are these: in vivo. An outline of the steps:
(§1)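 Rats dosed 5 mg/kg PO and 1 mg/kg IV; each value is the mean of 3 rats unless otherwise noted (some n = 2). Vehicle PEG 300/ethanol/Tween 80 (89:10:1 v/v), or PEG 300/ethanol/0.1 N NaOH/Tween 80 (84.5:10:5:0.5 v/v). F, tmax, Cmax and CL come from a full 24 h PK screen. AUCtotal is derived from the full 24 h run plus a 6 h PK screen.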

A short description of series [9]: Oral bioavailability in rat measured at 5 mg/kg up to 24 hrs. It is filed as ADME, organism-based. The conditions noted are these: in vivo. An outline of the steps:
as §1

For series [10], the system named is Human immunodeficiency virus 1. As to the kind of experiment: Antiviral activity against wild type HIV-1 NL4-3 harbouring Gag […]/V370A mutant infected in MT-2 cells assessed as inhibition of viral replication in presence of 10% of fetal bovine serum by luciferase reporter gene based multicycle replication assay. The conditions noted are these: Human immunodeficiency virus 1, NL4-3, MT2. It is filed as functional, organism-based.

Series [11] has as its system Human immunodeficiency virus 1. As to the kind of experiment: Antiviral activity against wild type HIV-1 NL4-3 infected in MT-2 cells assessed as inhibition of viral replication in presence of 40% human serum and 27 mg/ml human serum albumin by luciferase reporter gene based multicycle replication assay. The class given is functional, organism-based. The conditions noted are these: Human immunodeficiency virus 1, NL4-3, MT2.

The subject of series [12] is Human immunodeficiency virus 1. As to the kind of experiment: Antiviral activity against wild type HIV-1 NL4-3 harbouring Gag A364V mutant infected in MT-2 cells assessed as inhibition of viral replication in presence of 10% of fetal bovine serum by luciferase reporter gene based multicycle replication assay. The class given is functional, organism-based. The conditions noted are these: Human immunodeficiency virus 1, NL4-3, MT2.

Series [13] can be described thus: Volume of distribution at steady state in rat at 1 mg/kg, iv. The conditions noted are these: in vivo, read-out: Vdss. It is filed as ADME, organism-based.
Series [14] is described as follows: Cmax in rat at 5 mg/kg, po measured after 24 hrs. The class given is ADME, organism-based. More on the design: route oral, dose 5 mg/kg, time 24 hrs. The conditions noted are these: in vivo. An outline of the steps:
as §1

A short description of series [15]: AUCtotal in rat at 5 mg/kg, po measured after 24 hrs. The class given is ADME, organism-based. On the set-up: route oral, dose 5 mg/kg, time 24 hrs. The conditions noted are these: in vivo. An outline of the steps:
as §1

The nature of series [16]: Clearance in rat at 1 mg/kg, iv measured after 24 hrs. Conditions: in vivo. It is filed as ADME, organism-based. An outline of the steps:
as §1

Structures are written as SMILES.

Take `C=C(C)[C@@H]1CC[C@]2(C(=O)O)CC[C@]3(C)[C@H](CC[C@@H]4[C@@]5(C)CC=C(C6=CC7(C6)CC(C(=O)O)(C(=O)O)C7)C(C)(C)[C@@H]5CC[C@]43C)[C@@H]12`: the EC50 was 437 nM in series [1], 85.4 nM in series [2] and 28.3 nM in [4]. In [3], this compound displayed a cytotoxic concentration (CC50) of 18.6 µM.

In the case of `C=C(C)[C@@H]1CC[C@]2(CO)CC[C@]3(C)[C@H](CC[C@@H]4[C@@]5(C)CC=C(C#CC(=O)O)C(C)(C)[C@@H]5CC[C@]43C)[C@@H]12`, the EC50 is > 3000 nM in series [1], > 3000 nM in [2] and 252 nM in [4]. The half-maximal cytotoxic concentration (CC50) in series [3] was > 10 µM.

Compound `C=C(C)[C@@H]1CC[C@]2(NCCN3CCS(=O)(=O)CC3)CC[C@]3(C)[C@H](CC[C@@H]4[C@@]5(C)CC=C(CCCC(C)(C)C(=O)O)C(C)(C)[C@@H]5CC[C@]43C)[C@@H]12` displayed a CC50 in [3] of 8.2 µM. Further, the results for the half-maximal effective concentration (EC50) in series [5] and in series [4] were 29.7 nM and 5.3 nM, respectively.

Regarding `C=C(C)[C@@H]1CC[C@]2(C(=O)O)CC[C@]3(C)[C@H](CC[C@@H]4[C@@]5(C)CC[C@H](OC(=O)CC(C)(C)C(=O)O)C(C)(C)[C@@H]5CC[C@]43C)[C@@H]12` [BEVIRIMAT], the half-life in series [6] was > 120 min; in series [7], 29.5 min. Also, the time to peak (Tmax) in [8] is 1.8 h. Moreover, the F in [9] (5 mg/kg, 24 h) was found to be 54%.

`C=C(C)[C@@H]1CC[C@]2(NCCN3CCC(S(C)(=O)=O)CC3)CC[C@]3(C)[C@H](CC[C@@H]4[C@@]5(C)CC=C(C6=CC[C@@H](C(=O)O)CC6)C(C)(C)[C@@H]5CC[C@]43C)[C@@H]12`: the EC50 came out at 2.7 nM in series [1]; 14.7 nM in [10]; 5 nM in series [11]; 1800 nM in series [12]; 2.7 nM in [4]. Also, the cytotoxic concentration (CC50) in [3] was found to be 9 µM.

As to `C=C(C)[C@@H]1CC[C@]2(NCCN3CCS(=O)(=O)CC3)CC[C@]3(C)[C@H](CC[C@@H]4[C@@]5(C)CC=C(C6=CCC(C(=O)O)(C(=O)O)CC6)C(C)(C)[C@@H]5CC[C@]43C)[C@@H]12`, the EC50 in [1] was 40.1 nM; in series [2], 39.2 nM; in [10], 113 nM; in [4], 99 nM. This compound also returned a CC50 in [3] of 13.2 µM.

`C=C(C)[C@@H]1CC[C@]2(NCCN3CCC(S(C)(=O)=O)CC3)CC[C@]3(C)[C@H](CC[C@@H]4[C@@]5(C)CC=C(C6=CC[C@H](C(=O)O)CC6)C(C)(C)[C@@H]5CC[C@]43C)[C@@H]12`: the EC50 amounted to 4.2 nM in series [1]; 9.6 nM in series [10]; 6.6 nM in series [11]; 878 nM in series [12]; 1.4 nM in series [4]. Besides, half-maximal cytotoxicity in [3] (CC50) was put at 9.1 µM.

`C=C(C)[C@@H]1CC[C@]2(NCCN3CCS(=O)(=O)CC3)CC[C@]3(C)[C@H](CC[C@@H]4[C@@]5(C)CC=C(CCCC(C(=O)O)C(=O)O)C(C)(C)[C@@H]5CC[C@]43C)[C@@H]12`: the 50% cytotoxic concentration (CC50) in series [3] is > 30 µM. For the same compound, the results for the EC50 in [5] and in series [4] were 555 nM and 306 nM, respectively.

For the compound `C=C(C)[C@@H]1CC[C@]2(NCCN3CCS(=O)(=O)CC3)CC[C@]3(C)[C@H](CC[C@@H]4[C@@]5(C)CC=C(C6=CC[C@@H](C(=O)O)CC6)C(C)(C)[C@@H]5CC[C@]43C)[C@@H]12`, the EC50 in series [1] was determined as 3.1 nM; in [2] it was 1.3 nM; in [11], 5.7 nM; in series [4], 0.9 nM. Further, the Vd in [13] stood at 2.3 L/kg. The half-life in [6] was 58 min; in series [7], > 120 min. For the same compound, the time of peak concentration (Tmax) in [8] came to 2.7 h. The peak concentration (Cmax) in [14] came out at 1100 nM. The exposure (AUC) in series [15] stood at 15.8 µM·h. In addition, in series [3], the midpoint of cytotoxicity, the CC50, lay at 12.2 µM. The bioavailability in series [9] came to 58%. Moreover, the clearance in [16] came out at 4.3 mL/min/kg.

With `C=C(C)[C@@H]1CC[C@]2(NCCN3CCS(=O)(=O)CC3)CC[C@]3(C)[C@H](CC[C@@H]4[C@@]5(C)CC=C(C6=CCC(C(=O)O)CC6)C(C)(C)[C@@H]5CC[C@]43C)[C@@H]12` (stereo partly specified), the EC50 in series [1] was 2.1 nM; in series [2], 0.8 nM; in series [11], 8.9 nM; in series [4] it was 0.6 nM. The same compound displayed a cytotoxic concentration (CC50) in series [3] of 9.6 µM.

`C=C(C)[C@@H]1CC[C@]2(NCCN3CCS(=O)(=O)CC3)CC[C@]3(C)[C@H](CC[C@@H]4[C@@]5(C)CC=C(CCCCC(=O)O)C(C)(C)[C@@H]5CC[C@]43C)[C@@H]12`: it took 10.2 µM to reach half-maximal cytotoxicity in series [3] (CC50). The EC50 is 118 nM in series [5] and 2.3 nM in series [4].

As to `C=C(C)[C@@H]1CC[C@]2(NCCN3CCS(=O)(=O)CC3)CC[C@]3(C)[C@H](CC[C@@H]4[C@@]5(C)C=CC(=C6CC7(C6)CC(C(=O)O)(C(=O)O)C7)C(C)(C)[C@@H]5CC[C@]43C)[C@@H]12`, the concentration giving a half-maximal response (EC50) amounted to 60.8 nM in [1], 53.1 nM in [2] and 26.7 nM in series [4]. In addition, the CC50 in [3] is > 10 µM.

As to `C=C(C)[C@@H]1CC[C@]2(NCCN3CCC(S(C)(=O)=O)CC3)CC[C@]3(C)[C@H](CC[C@@H]4[C@@]5(C)CC=C(c6ccc(C(=O)O)cc6)C(C)(C)[C@@H]5CC[C@]43C)[C@@H]12`, in series [4], the EC50 was 1.9 nM.

Turning to `C=C(C)[C@@H]1CC[C@]2(NCCN3CCS(=O)(=O)CC3)CC[C@]3(C)[C@H](CC[C@@H]4[C@@]5(C)CC=C(C6=CC[C@H](C(=O)O)CC6)C(C)(C)[C@@H]5CC[C@]43C)[C@@H]12`, the EC50 worked out at 4.1 nM in [1], 2 nM in [2], 5 nM in series [11] and 1.3 nM in series [4]. In series [3], this compound gave a CC50 of 4.1 µM.

For `C=C(C)[C@@H]1CC[C@]2(NCCN3CCS(=O)(=O)CC3)CC[C@]3(C)[C@H](CC[C@@H]4[C@@]5(C)CC=C(CCC(C)(C)CC(=O)O)C(C)(C)[C@@H]5CC[C@]43C)[C@@H]12`, the 50% effective concentration (EC50) in series [1] amounted to 2.3 nM; in series [10], 1.6 nM; in [11] it was 6.8 nM; in [12], 1290 nM; in [4] it was 1.3 nM. The compound also returned a CC50 in series [3] of 12.3 µM.

For `C=C(C)[C@@H]1CC[C@]2(NCCN3CCS(=O)(=O)CC3)CC[C@]3(C)[C@H](CC[C@@H]4[C@@]5(C)CC=C(C6=CC7(C6)CC(C(=O)O)(C(=O)O)C7)C(C)(C)[C@@H]5CC[C@]43C)[C@@H]12`, the results for the EC50 in [1], in series [2] and in [4] were 61.1 nM, 28.8 nM and 13 nM, respectively. Moreover, in series [3], the cytotoxic concentration (CC50) was > 30 µM.

Regarding `C=C(C)[C@@H]1CC[C@]2(NCCN3CCS(=O)(=O)CC3)CC[C@]3(C)[C@H](CC[C@@H]4[C@@]5(C)CC=C(CC6CCC(C(=O)O)CC6)C(C)(C)[C@@H]5CC[C@]43C)[C@@H]12` (stereo partly specified), the 50% effective concentration (EC50) in [10] was 12.4 nM; in [5], 5.6 nM; in series [12] it was 1850 nM; in [4], 3 nM. Further, half-maximal cytotoxicity in series [3] (CC50) was put at 13.5 µM.
